DTT redox prof: compounds producing H2O2 with reducing agent – biochemical, NIH compound library profiling, artefact control for MLSCN library redox annotation, primary screen; DTT-dependent redox cycling H2O2, phenol red/HRP absorbance; 100% = 100 µM peroxide control, 0% = buffer; 200,000 tested, 0.03% active; activation, % at 10 µM;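 active means activation of at least 50% relative to the plate's high and low controls in the primary single-dose screen; inactive means activation below 50%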;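 further: compound incubated with DTT at 0.8 mM final as the reducing agent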
KCC2 mod: modulates chloride dependent transport by human KCC2; B-score of Tl+ flux slope (higher = more flux/activation; lower = inhibition) at 10 µM; Q9H2X9; 190,000 tested, 2.2% active; KCC2 cells, thallium flux FluoZin-2 fluorescence; AID 1456;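 active means thallium flux slope and its plate-corrected score both differing from the plate sample mean at a set confidence after two filtering rounds, in either direction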;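 further: slope of fluorescence scaled to starting intensity during 10 to 20 s after thallium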
Target sequence (Q9H2X9 whole entry, looked up): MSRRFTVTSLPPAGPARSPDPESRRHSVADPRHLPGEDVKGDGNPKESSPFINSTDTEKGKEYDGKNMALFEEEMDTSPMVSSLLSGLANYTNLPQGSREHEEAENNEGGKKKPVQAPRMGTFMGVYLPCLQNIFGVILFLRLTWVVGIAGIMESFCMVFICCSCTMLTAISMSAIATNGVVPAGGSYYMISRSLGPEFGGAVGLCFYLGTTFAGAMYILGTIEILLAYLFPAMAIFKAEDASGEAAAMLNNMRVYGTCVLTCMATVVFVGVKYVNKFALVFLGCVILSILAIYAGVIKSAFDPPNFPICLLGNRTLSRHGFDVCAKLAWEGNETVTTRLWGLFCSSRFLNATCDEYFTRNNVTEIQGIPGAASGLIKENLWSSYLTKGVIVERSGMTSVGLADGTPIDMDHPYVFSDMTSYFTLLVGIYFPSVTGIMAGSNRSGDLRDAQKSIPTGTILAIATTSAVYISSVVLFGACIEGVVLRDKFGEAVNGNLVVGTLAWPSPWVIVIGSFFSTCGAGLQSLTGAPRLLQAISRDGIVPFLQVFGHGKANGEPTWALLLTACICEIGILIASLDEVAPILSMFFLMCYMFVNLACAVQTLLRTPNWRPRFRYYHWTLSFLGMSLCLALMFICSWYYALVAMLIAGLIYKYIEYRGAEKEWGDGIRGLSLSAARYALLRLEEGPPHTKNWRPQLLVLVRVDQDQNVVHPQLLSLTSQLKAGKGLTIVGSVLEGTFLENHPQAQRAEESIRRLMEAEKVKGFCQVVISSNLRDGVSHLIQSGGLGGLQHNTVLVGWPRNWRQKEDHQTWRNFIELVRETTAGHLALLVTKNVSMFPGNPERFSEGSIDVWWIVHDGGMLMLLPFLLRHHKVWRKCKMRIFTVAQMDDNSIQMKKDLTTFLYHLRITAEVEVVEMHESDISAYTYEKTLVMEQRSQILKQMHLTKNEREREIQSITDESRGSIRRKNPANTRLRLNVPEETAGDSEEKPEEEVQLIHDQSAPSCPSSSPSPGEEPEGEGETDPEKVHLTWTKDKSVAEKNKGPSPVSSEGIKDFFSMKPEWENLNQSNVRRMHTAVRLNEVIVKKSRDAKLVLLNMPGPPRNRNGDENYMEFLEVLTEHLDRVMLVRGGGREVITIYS
Dynein cargo inh: blocks dynein driven cargo transport along microtubules | 3617.4 mouse cells, GR-EGFP nuclear translocation imaging; test concentration mostly 20 µM; stimulated with dexamethasone, 1 µM; hits give low values | 220,000 tested, 0.47% active | AID 1381 | z-score, hits read low;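 active means plate z-score of nuclear minus cytoplasmic receptor signal below a set negative limit, without overly bright fluorescence or cell loss, cut at about -3.5 in these data, passing the limit was not always enough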;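 further: z-score of nuclear minus cytoplasmic ring GR-EGFP intensity difference per well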
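Also added – dexamethasone, 1.0 µM final · Buffer or medium – tet-free, stripped-serum medium · Schedule – induction 48 h, compound 1 h, agonist 30 min · Detection – formaldehyde fixation, Hoechst nuclear stain, 10x automated fluorescence imaging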
ROMK primary: modulators of human ROMK potassium channel. P48048. Tet-inducible ROMK, thallium flux fluorescence; actives lie on both sides. B-score at 10 µM. 130,000 tested, 2% active. AID 1918;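 active means signal ratio slope over the read window, or its plate-corrected B-score, at least 3 SD from the plate mean, either direction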;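 further: B-score of the F/F0 ratio slope over 7 to 12 s after thallium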
Autophagy HCS: autophagy modulation, high-content screen; MEF GFP-LC3 puncta imaging; test concentration mostly 10 µM; calls only at 10 µM (by protocol); 190,000 tested, 0.98% active; AID 463193;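 active means percentage of spot-positive cells more than 3 SD above its plate mean, without a fluorescence outlier flag or 80% toxicity; inconclusive means no clear call, values can overlap the other calls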;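 further: spot-positive cell cutoff set from DMSO-treated cells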
ROMK hit retest: confirmation of human ROMK potassium channel modulators | shares compounds with ROMK primary | normalized thallium flux (F/F0 slope) at 10 µM | ROMK thallium flux, fluorescence ratio; hits give low values | 3,000 tested, 54% active;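 active means Flux at 10 µM at least 3 SD below or above vehicle control mean in one or both replicates; inconclusive means no clear call, values can overlap the other calls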
The depositor's hits bear a star; i = inactive; ? = inconclusive; . = no result shown; + = active, no number. Compounds with a hit are over-represented: about 4.1% of the library has one in this group of screens.

SMILES	DTT redox prof	KCC2 mod	Dynein cargo inh	ROMK primary	Autophagy HCS	ROMK hit retest
O=C(NCCCN1CCOCC1)C(=O)N/N=C/c1ccc2c(c1)OCO2	-1	1.5	-0.46	1.1	i	.
CCN(CC)c1ccc(N=Cc2ccccc2[N+](=O)[O-])cc1	0	-0.42	0.35	-0.055	i	.
COc1ccc2c(C#N)c3ccccn3c2c1	-1	-1.7	-0.35	-3.1*	i	0.045*
OCCC1CN(Cc2cnc(-c3ccc(Cl)cc3)nc2)CCN1C1CCCC1 (stereo unspecified)	.	0.039	-0.26	.	.	.
O=C(CSc1nc2ccccc2[nH]1)Nc1ccc(F)c(F)c1	0	-1.8	1.1	-1.6	i	.
O=C(NCC(O)c1ccc([N+](=O)[O-])cc1)c1cccc(S(=O)(=O)N2CCCC2)c1 (stereo unspecified)	-1	-0.36	-0.023	-0.77	i	.
Cc1ccc2[nH]c3c(NCc4ccco4)ncnc3c2c1	2	-1.2	-0.37	-3.4*	i	0.065*
O=C(NC1CCC(O)CC1)c1ccc(-c2ccc([N+](=O)[O-])cc2)o1 (stereo unspecified)	.	-0.29	-0.56	.	.	.
O=C(c1cc2nc(C3CC3)cc(C(F)(F)F)n2n1)N1CCCC1	0	-0.54	0.0033	6.9*	i	0.079
CCn1cc(C(C)NC(=O)Nc2ccc3c(c2)OCO3)c(C)n1 (stereo unspecified)	0	-0.34	-1.5	0.56	i	.
CC(C)CN1CN(Cc2ccccc2)CNC1=S	0	-0.43	-0.53	0.18	i	.
COc1ccc(-c2nnc3ccc(SCC(=O)NCC4CCCO4)nn23)cc1 (stereo unspecified)	1	0.48	3.6	-6.1*	i	0.07
O=C(CN1CCN(Cc2ccccc2)CC1)Nc1ccccc1-c1ccccc1	0	-0.014	-0.14	-3.7*	i	?
O=C(/C=C/c1cccc([N+](=O)[O-])c1)NC(=S)Nc1cccc(NC(=O)c2ccccc2Cl)c1	0	0.75	-0.62	0.83	i	.
Oc1c(Cl)cc(Cl)cc1/C=N/c1nccs1	0	0.12	-0.58	3.1*	i	0.1*
COC(=O)CN1C(=O)COc2ccc(Cl)cc21	0	1	-0.91	0.6	i	.
COc1ccc(OC)c2c(C)cc(N3CCN(C(=O)c4ccc(C)cc4)CC3)nc12	0	-1.9	-0.22	-8.5*	i	0.085
C=CCNC(=S)Nc1ccc(N(C)C)cc1	.	0.85	0.47	.	.	.
O=C(/C=C\Nc1ccc2c(c1)OCO2)c1ccc2c(c1)OCO2	0	.	0.16	.	i	0.059*
N#Cc1c(C(F)(F)F)cc(-c2ccco2)nc1SCc1ccncc1	2	-1.3	-0.76	.	i	.
Cc1cc(C)nc(SCc2ccc(C(=O)N/N=C/c3ccccn3)cc2)n1	0	-1.1	3.3	-13*	i	0.085
COc1ccc(CN2CCC(N(CCc3ccccc3)Cc3ccccc3)CC2)c(OC)c1	-1	-1.2	-0.99	-3.3*	i	0.051*
CCCN(CCC)Cc1cc(=O)oc2cc3c(cc12)CCC3	.	-0.9	-1.2	.	.	.
Nc1nc(-c2ccccc2)c(C(=O)Nc2ccccc2)s1	0	0.0019	-0.42	0.45	i	.
O=C(Cc1ccccc1Cl)Nc1nc2ccccc2[nH]1	.	1	0.42	.	.	.
SMILES	DTT redox prof	KCC2 mod	Dynein cargo inh	ROMK primary	Autophagy HCS	ROMK hit retest
O=c1c2ccccc2c(-c2ccccc2)nn1-c1cc(Cl)cc(Cl)c1	.	-0.77	1.3	.	.	0.077
Cc1cccc(-n2c(Cc3ccccc3)nnc2SCc2ccc([N+](=O)[O-])cc2)c1	0	-1.7	-0.61	-7.4*	i	0.044*
O=C(Nc1cnc2ccccc2c1)c1cccc(-n2cnnn2)c1	3	-2.4	0.61	.	i	0.06*
O=C(N/N=C/c1cccs1)c1ccccn1	-4	-0.086	2.2	-0.49	i	.
CCOC(=O)c1c(C)nc2c(c1-c1cc(OC)ccc1OC)C(=O)c1ccccc1-2	-1	.	-0.68	.	i	.
O=C(NCCOc1ccccc1)C(=O)c1c[nH]c2ccccc12	.	-0.6	0.5	0.97	.	.
CSc1nc2cc(C)nn2c(-c2ccccc2Cl)c1C#N	.	-0.47	0.72	.	.	.
CCC1CCCCN1C(=O)c1sc2nc(C)nc(N(CC)CC)c2c1C (stereo unspecified)	-1	0.075	1.7	-3.7*	i	0.058*
COc1ccc(CNC(=O)C(c2ccc(C)cc2)N(Cc2cccs2)C(=O)c2ccc3c(c2)OCCO3)cc1 (stereo unspecified)	-1	-0.58	-1.1	-1.7	i	.
O=C(OCC#CCSc1nnc(-c2ccccc2)o1)c1cccs1	0	0.47	0.7	-2.6	i	0.058*
COc1cccc(NC(=O)Nc2ccc(C)c(Cl)c2)c1	-1	-0.81	-0.57	-0.97	i	.
CNc1ncc(C(=O)c2ccc(Br)cc2)s1	-2	-0.86	-0.22	-0.44	i	.
[NH-]c1ncnc2c1N=C[N+]2=CC=CCO	.	0.036	0.075	.	.	.
Cc1cccc(-n2c(C)cc(C=C3C(=O)c4ccccc4C3=O)c2C)c1	1	-0.55	1.7	.	i	0.036*
NC(=O)c1ccccc1OCC(=O)Nc1ccc(Cl)c(Cl)c1	.	0.041	-0.86	0.49	.	.
S=C1NC2(CCCC2)N=C1c1ccccc1	0	2.3	-0.76	-1.8	i	.
N#C/C(=C\C1=C(N2CCOCC2)C(=C/c2cccc([N+](=O)[O-])c2)/CC1)C(=O)Nc1ccccc1F	4	-0.46	-0.91	-3.4*	+	0.061*
CC(C)(C)c1ccc(OCc2ccc(C(=O)NCc3cccnc3)o2)cc1	-1	-0.15	-0.96	-0.078	i	.
O=C(O)c1ccc(N2CCS(=O)(=O)CC2)cc1	-1	0.27	-1.5	0.11	i	.
COc1ccc(-c2cc(C(F)(F)F)nc(-n3ccnc3)n2)cc1	0	0.14	0.28	0.062	i	.
Cc1[nH]nc(SCC(=O)NCc2ccccc2)c1[N+](=O)[O-]	1	-1.5	0.61	-2.3*	i	0.074
O=S(=O)(/N=C(/Sc1ccccc1)c1ccccc1)c1ccccc1	0	0.17	0.47	-2.8*	i	0.05*
CCOC(=O)N1CCN(C(=O)Cc2cccc3ccccc23)CC1	1	-0.33	0.32	-0.44	i	.
CC(=O)Oc1c(/C=C(\C#N)C(N)=O)[nH]c2ccccc12	0	.	-0.77	.	i	.
CCOC(=O)c1ccc(NC(=O)COc2ccc(-n3cnnn3)cc2)cc1	3	.	-0.3	1.4	i	0.089
